In ChEMBL document CHEMBL2029242 (J Med Chem, 2012):
Active and inactive are the calls of the source. The calls are words filed in the database; no cut-off is given here.

Columns and labels:
[1] = Volume of distribution in Sprague-Dawley rat at 1 mg/kg, iv and 10 mg/kg, po; assay type: ADME, organism-based; settings: in vivo
Method in brief: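 Male Sprague-Dawley rats (250–350 g, jugular-catheterized) received a single dose either iv at 1 mg/kg in 3:1 PEG400/water (n = 2) or po at 10 mg/kg in Pharmatek #6 (n = 3). Plasma was sampled at 5 min (iv only), 15 and 30 min, and 1, 2, 4, 6 and 24 h. Samples were analyzed by LC-MS/MS after acetonitrile precipitation. Parameters came from noncompartmental linear-trapezoidal analysis of individual animals.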

[2] = Stability in rat liver microsomes assessed as compound remaining at 1 uM after 60 mins; assay type: ADME, Microsome; settings: read-out: Stability
Method in brief: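 Pooled liver microsomes (0.5 mg/mL) were premixed with 0.1 M phosphate buffer pH 7.4, 6.5 mM MgCl2 and test compound (1 μM final, 0.2% DMSO). NADPH (1 mM) started the reaction at 37 °C, in duplicate. Minus-NADPH and testosterone controls were included. Aliquots were taken at 0, 5, 15, 30 and 60 min and quenched in acetonitrile containing internal standard.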

[3] = molecular target: RAF proto-oncogene serine/threonine-protein kinase (Homo sapiens, UniProt P04049); assay: Inhibition of CRAF in human HEK293 cells after 1 hr by competition binding assay; assay type: cell-based
Sequence of RAF proto-oncogene serine/threonine-protein kinase (P04049 whole entry): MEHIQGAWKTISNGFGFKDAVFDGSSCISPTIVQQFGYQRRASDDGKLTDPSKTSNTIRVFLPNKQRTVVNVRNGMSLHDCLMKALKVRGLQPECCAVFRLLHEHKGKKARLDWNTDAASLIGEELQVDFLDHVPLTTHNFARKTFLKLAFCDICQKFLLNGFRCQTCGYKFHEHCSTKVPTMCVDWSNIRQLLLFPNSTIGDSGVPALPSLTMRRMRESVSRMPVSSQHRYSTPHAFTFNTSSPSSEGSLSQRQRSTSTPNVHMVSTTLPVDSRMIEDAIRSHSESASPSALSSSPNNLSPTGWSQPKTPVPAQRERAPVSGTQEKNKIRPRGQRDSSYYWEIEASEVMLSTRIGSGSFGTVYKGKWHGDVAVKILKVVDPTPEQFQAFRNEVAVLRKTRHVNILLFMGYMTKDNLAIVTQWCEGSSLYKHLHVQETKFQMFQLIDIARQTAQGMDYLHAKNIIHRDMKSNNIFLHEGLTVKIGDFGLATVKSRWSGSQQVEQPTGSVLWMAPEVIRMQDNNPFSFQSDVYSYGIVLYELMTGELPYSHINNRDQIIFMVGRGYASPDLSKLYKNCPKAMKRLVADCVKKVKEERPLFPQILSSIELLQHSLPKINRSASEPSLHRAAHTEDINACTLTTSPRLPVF
Method in brief: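 KINOMEscan competition binding. Binding reactions run at rt for 1 h. Kinase not bound to compound is captured on an immobilized affinity ligand and quantified by qPCR.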

[4] = molecular target: Macrophage colony-stimulating factor 1 receptor (Homo sapiens, UniProt P07333); assay: Inhibition of CSF1R in human HEK293 cells after 1 hr by competition binding assay; assay type: cell-based
Method in brief: (§1)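 Unbound kinase was captured on immobilized affinity ligand and quantified by qPCR. Kd came from eleven serial 3-fold dilutions, as the mean of duplicates.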

[5] = molecular target: Tyrosine-protein kinase JAK2 (Homo sapiens, UniProt O60674); assay: Inhibition of JAK2 in human HEK293 cells after 1 hr by competition binding assay; assay type: cell-based; method in brief: as §1
Sequence of Tyrosine-protein kinase JAK2 (O60674 whole entry): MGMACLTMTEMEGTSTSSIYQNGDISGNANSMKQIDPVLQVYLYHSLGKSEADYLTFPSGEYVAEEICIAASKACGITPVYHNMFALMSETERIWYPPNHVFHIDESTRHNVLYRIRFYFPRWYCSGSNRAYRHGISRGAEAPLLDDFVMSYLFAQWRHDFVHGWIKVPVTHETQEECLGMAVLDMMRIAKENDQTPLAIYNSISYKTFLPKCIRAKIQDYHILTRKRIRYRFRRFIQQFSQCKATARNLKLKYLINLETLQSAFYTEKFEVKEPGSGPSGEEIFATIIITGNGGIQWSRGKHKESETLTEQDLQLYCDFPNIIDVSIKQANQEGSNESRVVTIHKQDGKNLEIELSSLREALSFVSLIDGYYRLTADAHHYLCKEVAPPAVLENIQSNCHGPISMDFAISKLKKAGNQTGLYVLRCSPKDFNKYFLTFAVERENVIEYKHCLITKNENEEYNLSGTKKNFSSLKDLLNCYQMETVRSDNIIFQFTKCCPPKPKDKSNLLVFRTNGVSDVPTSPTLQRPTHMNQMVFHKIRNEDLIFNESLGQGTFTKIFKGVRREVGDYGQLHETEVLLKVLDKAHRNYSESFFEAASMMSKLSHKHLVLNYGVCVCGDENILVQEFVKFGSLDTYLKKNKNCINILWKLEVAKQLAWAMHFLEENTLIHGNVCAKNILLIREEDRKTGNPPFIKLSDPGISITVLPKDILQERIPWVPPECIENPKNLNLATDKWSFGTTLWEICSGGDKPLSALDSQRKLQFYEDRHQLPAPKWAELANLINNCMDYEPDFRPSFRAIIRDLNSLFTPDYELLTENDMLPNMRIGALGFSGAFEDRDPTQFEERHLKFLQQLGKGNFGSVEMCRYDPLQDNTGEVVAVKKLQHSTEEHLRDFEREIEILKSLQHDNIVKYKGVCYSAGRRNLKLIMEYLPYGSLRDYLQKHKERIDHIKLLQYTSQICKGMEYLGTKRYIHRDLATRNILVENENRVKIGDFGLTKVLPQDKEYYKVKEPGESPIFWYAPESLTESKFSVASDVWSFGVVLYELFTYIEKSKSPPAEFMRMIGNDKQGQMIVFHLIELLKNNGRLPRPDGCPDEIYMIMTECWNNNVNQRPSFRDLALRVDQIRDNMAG

[6] = molecular target: Tyrosine-protein kinase JAK3 (Homo sapiens, UniProt P52333); assay: Inhibition of JAK3 in human HEK293 cells after 1 hr by competition binding assay; assay type: cell-based; method in brief: as §1
Sequence of Tyrosine-protein kinase JAK3 (P52333 whole entry, canonical isoform): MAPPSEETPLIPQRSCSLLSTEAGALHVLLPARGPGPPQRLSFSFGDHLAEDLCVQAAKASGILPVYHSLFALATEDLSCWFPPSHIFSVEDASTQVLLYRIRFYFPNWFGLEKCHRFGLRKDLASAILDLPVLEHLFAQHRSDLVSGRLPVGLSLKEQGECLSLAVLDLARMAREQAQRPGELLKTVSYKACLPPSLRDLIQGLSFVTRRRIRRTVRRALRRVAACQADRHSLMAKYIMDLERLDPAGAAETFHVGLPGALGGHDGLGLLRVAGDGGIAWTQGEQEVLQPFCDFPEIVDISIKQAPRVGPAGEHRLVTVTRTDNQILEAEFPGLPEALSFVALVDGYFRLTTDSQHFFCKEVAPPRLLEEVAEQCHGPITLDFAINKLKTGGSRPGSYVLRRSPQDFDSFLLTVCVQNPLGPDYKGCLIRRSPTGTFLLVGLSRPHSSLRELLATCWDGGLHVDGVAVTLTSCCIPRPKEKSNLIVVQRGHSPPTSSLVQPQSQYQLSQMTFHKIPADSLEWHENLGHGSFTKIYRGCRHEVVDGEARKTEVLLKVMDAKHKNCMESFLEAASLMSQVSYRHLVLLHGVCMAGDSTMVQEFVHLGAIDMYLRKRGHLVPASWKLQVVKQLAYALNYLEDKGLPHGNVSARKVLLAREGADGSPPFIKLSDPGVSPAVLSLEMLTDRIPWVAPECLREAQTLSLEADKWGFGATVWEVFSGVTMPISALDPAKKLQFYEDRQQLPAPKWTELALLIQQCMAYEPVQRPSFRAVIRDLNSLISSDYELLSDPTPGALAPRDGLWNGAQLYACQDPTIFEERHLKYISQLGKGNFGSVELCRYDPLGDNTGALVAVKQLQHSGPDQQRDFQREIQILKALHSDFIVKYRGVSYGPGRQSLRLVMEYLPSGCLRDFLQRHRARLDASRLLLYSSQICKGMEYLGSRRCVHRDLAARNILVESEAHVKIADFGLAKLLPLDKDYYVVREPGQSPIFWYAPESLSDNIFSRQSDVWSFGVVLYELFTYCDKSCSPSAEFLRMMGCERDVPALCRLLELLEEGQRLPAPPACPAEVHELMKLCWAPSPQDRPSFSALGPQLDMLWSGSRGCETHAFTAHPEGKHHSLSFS

[7] = molecular target: Phosphatidylinositol 4,5-bisphosphate 3-kinase catalytic subunit alpha isoform (Homo sapiens, UniProt P42336); assay: Inhibition of PIK3-CA in human HEK293 cells after 1 hr by competition binding assay; assay type: cell-based; method in brief: as §1
Sequence of Phosphatidylinositol 4,5-bisphosphate 3-kinase catalytic subunit alpha isoform (P42336 whole entry, canonical isoform): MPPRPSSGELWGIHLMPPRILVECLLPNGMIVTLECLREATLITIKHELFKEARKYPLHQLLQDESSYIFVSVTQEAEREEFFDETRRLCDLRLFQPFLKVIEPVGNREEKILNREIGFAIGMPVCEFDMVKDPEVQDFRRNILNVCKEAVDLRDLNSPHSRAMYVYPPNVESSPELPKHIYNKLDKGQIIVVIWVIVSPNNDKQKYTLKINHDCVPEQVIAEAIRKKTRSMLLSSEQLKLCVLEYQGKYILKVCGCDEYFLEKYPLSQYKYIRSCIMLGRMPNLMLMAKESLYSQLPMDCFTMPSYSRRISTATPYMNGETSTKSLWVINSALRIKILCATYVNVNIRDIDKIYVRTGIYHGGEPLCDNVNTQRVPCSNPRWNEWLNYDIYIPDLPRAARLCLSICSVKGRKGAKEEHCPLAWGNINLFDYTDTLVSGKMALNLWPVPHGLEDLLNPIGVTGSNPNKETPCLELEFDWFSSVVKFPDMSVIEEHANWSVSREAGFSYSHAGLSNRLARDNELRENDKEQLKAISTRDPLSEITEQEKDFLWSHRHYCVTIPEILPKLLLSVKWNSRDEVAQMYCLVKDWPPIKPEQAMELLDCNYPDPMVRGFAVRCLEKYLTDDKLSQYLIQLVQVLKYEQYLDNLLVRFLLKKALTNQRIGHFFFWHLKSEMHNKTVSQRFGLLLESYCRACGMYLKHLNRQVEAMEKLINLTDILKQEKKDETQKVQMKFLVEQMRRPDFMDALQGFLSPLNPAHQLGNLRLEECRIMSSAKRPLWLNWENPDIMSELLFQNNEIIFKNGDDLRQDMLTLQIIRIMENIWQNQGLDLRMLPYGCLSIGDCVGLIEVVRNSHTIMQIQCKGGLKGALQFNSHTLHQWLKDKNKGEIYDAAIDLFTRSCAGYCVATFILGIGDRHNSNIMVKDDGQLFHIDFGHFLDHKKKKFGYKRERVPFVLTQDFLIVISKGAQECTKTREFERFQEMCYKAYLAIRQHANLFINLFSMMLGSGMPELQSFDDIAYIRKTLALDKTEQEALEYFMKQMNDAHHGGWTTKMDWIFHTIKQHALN

COLO 205 [8] = assay: Cytotoxicity against human COLO205 cells expressing BRAF V600E mutant after 72 hrs by cell titer blue assay; assay type: functional, cell-based; settings: COLO 205, 72 h
Method in brief: (§2)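 Cells were grown in ATCC-recommended media and kept overnight in 0.5% serum. They were then exposed to compound for 72 h, and Cell Titer Blue was added for 3 h. EC50 came from fluorometric concentration−response curves, run in duplicate and repeated at least once.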

Hs-578T = assay: Cytotoxicity against human Hs578T cells expressing wild type BRAF after 72 hrs by cell titer blue assay; assay type: functional, cell-based; method in brief: as §2
LNCaP = assay: Cytotoxicity against human LNCAP cells expressing wild type BRAF after 72 hrs by cell titer blue assay; assay type: functional, cell-based; method in brief: as §2
PC-3 = assay: Cytotoxicity against human PC3 cells expressing wild type BRAF after 72 hrs by cell titer blue assay; assay type: functional, cell-based; settings: PC-3, 72 h; method in brief: as §2
[9] = AUC (infinity) in athymic nude mouse at 100 mg/kg, po; assay type: ADME, organism-based; set-up: time infinity, dose 100 mg/kg, route oral; settings: plasma
Method in brief: (§3)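 Single-dose PK. Rats: male Sprague−Dawley, jugular-catheterized, 1 mg/kg iv in 3:1 PEG400/water (n = 2) and 10 mg/kg po in Pharmatek #6 (n = 3). Female athymic nude mice: 100 mg/kg po in Pharmatek #6 (n = 3). Beagle dogs and male cynomolgus monkeys (n = 3): crossover, 1 mg/kg iv and 10 mg/kg po in 22% HPβCD, overnight fast. Plasma LC-MS/MS to 24 h; noncompartmental parameters, mean ± SD.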

[10] = Tmax in athymic nude mouse at 100 mg/kg, po; assay type: ADME, organism-based; set-up: dose 100 mg/kg, route oral; settings: in vivo
Method in brief: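 Female athymic nude mice (20–25 g, n = 3) received a single oral dose of 100 mg/kg in Pharmatek #6, calculated as free base. Blood was drawn into K3EDTA at 15 and 30 min and at 1, 2, 4, 6 and 24 h. Plasma was analyzed by LC-MS/MS. Parameters came from noncompartmental linear-trapezoidal analysis; mean ± SD reported.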

[11] = Volume of distribution in beagle dog at 1 mg/kg, iv and 10 mg/kg, po; assay type: ADME, organism-based, Canis lupus familiaris; settings: in vivo
Method in brief: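 Male non-naive cynomolgus monkeys (2.6–3.4 kg) and beagle dogs (10.3–11.9 kg), n = 3 each, were dosed in a crossover design with a ≥7-day washout. Doses were 10 mg/kg by nasogastric gavage and 1 mg/kg as a saphenous iv bolus, both free base in 22% HPβCD. Animals were fasted overnight until about 4 h post dose. Femoral plasma was sampled from predose to 24 h and analyzed by LC-MS/MS. Parameters came from noncompartmental analysis; mean ± SD reported.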

[12] = AUC (infinity) in Cynomolgus monkey at 10 mg/kg, po; assay type: ADME, organism-based, Macaca fascicularis; set-up: dose 10 mg/kg, route oral, time infinity; settings: plasma; method in brief: as §3
COLO 205 [13] = assay: Antitumor activity against human COLO205 cells xenografted in athymic nude mouse at 100 mg/kg, po bid for 14 days; assay type: functional, organism-based; set-up: dose 100 mg/kg
Method in brief: (§4)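 Athymic nude mice carried subcutaneous flank Colo-205 xenografts (1 × 10^6 cells), randomized at 150−200 mm3 (n = 10/group). Oral dosing BID for 14 days in 22% HPβCD against vehicle controls. Caliper volumes W2(L/2) taken three times weekly. Partial regression: volume fell in ≥3 successive measurements to below the starting volume while the tumor stayed palpable.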

Mus musculus [14] = assay: Toxicity in athymic nude mouse xenografted with human COLO205 cells at 100 mg/kg, po bid for 14 days measured upto 1 week post dosing; assay type: organism-based, COLO 205; set-up: dose 100 mg/kg, route oral; settings: in vivo
Method in brief: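 Athymic nude mice (20–25 g) were inoculated subcutaneously in the flank with 1×10^6 Colo-205 cells. At 150–200 mm3 they were randomized (n = 10/group) to oral vehicle (22% HPβCD) or 10, 30 or 100 mg/kg BID for 14 days. Calipers were used three times weekly. Body weight and behavior were monitored, with 7–10 days of follow-up after dosing. Partial regression meant volume falling in ≥3 successive measurements, ending below baseline but still palpable.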

COLO 205 [15] = assay: Antitumor activity against human COLO205 cells xenografted in athymic nude mouse assessed as partial tumor regression at 30 mg/kg, po bid for 14 days; assay type: functional; method in brief: as §4
Mus musculus [16] = assay: Inhibition of BRAF V600E mutant-mediated MEK phosphorylation in human COLO205 cells xenografted in athymic nude mouse at 30 mg/kg, po after 2 hrs; assay type: functional; settings: COLO 205, 2 h
Method in brief: (§5)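 Mice bearing Colo-205 xenografts got one oral dose in 22% HPβCD; vehicle controls were run. Tumors were collected at time points over 24 h and lysed. pMEK and total MEK in the lysates were measured by immunoblotting and ELISA, and pMEK was normalized to total MEK.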

Mus musculus [17] = assay: Inhibition of BRAF V600E mutant-mediated MEK phosphorylation in human COLO205 cells xenografted in athymic nude mouse at 55 mg/kg, po after 10 hrs; assay type: functional; settings: COLO 205, 10 h; method in brief: as §5
[18] = molecular target: T1, Serine/threonine-protein kinase B-raf (Homo sapiens, UniProt P15056, V600E)
T1 sequence (P15056 2-766 V600E limits assumed): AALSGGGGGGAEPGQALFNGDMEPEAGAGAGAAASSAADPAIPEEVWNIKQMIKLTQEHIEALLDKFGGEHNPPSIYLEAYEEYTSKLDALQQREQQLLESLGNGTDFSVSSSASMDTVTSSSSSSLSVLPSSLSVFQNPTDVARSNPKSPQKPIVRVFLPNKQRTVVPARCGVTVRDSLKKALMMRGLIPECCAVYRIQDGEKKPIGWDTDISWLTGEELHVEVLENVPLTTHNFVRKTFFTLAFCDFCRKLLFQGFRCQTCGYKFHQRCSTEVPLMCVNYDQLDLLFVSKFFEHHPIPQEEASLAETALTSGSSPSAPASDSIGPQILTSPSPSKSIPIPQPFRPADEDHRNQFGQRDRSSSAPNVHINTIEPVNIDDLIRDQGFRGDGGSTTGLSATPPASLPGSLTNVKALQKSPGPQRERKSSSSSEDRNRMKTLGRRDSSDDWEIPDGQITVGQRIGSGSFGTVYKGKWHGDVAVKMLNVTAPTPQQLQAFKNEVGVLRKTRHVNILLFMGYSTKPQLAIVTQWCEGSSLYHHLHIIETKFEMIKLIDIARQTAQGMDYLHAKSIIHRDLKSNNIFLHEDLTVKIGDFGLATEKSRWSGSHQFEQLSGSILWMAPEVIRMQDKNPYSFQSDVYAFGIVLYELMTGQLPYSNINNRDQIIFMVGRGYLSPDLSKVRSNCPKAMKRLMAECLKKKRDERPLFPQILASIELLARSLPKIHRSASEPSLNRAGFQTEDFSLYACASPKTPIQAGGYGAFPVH

[19] = molecular target: T1, Serine/threonine-protein kinase B-raf; remark: listed apart in the source

COc1cc2ncnc(Oc3cccc(NC(=O)Nc4cc(C(C)(C)C(F)(F)F)on4)c3)c2cc1OC [CEP-32496]
Vd [1]: 1.6 L/kg
remaining at 1 h, 1 µM [2]: 81%
Kd [3]: 39 nM
Kd [4]: 9 nM
Kd [5]: 4700 nM
Kd [6]: > 10000 nM
Kd [7]: > 10000 nM
EC50 (COLO 205 [8]): 36 nM
EC50 (Hs-578T): 2740 nM
EC50 (LNCaP): 6630 nM
EC50 (PC-3): 6260 nM
AUC(0-inf) [9]: 394 µM·h
Tmax [10]: 1.3 h
Vd [11]: 4.5 L/kg
AUC(0-inf) [12]: 92.2 µM·h
Activity (COLO 205 [13]): Active
Activity (Mus musculus [14]): Non-toxic
Activity (COLO 205 [15]): 40%
inhibition in vivo at 30 mg/kg (Mus musculus [16]): 50%
inhibition in vivo at 55 mg/kg (Mus musculus [17]): 57%
Kd [18]: 14 nM
IC50 [19]: 82 nM
